Results: the EternaBench riboswitch data

Tested on: MS2 coat protein
Experiment: apparent Kd, MS2 coat protein; higher = weaker binding; RNA-MaP array
Method in brief: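 Designed RNAs were transcribed on an Illumina sequencing chip from sequenced DNA templates. They were incubated at room temperature with fluorescently labeled MS2 coat protein at 1.5 nM to 3 μM, for 0.8–1.5 h at the lowest to 10–20 min at the highest concentrations, in Tris-HCl pH 7.5 buffer with KCl, MgCl2, BSA, DTT, tRNA and Tween20, with or without input ligand. Apparent Kd is the median of per-cluster binding-curve fits. Designs measured on fewer than 10 clusters were excluded.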

[1] = designed as: OFF switch for flavin mononucleotide, no ligand
[2] = ligand present: flavin mononucleotide, designed as: OFF switch for flavin mononucleotide
[3] = designed as: OFF switch for theophylline, no ligand
[4] = ligand present: theophylline, designed as: OFF switch for theophylline
[5] = designed as: ON switch for flavin mononucleotide, no ligand
[6] = ligand present: flavin mononucleotide, designed as: ON switch for flavin mononucleotide
[7] = designed as: ON switch for theophylline, no ligand
[8] = ligand present: theophylline, designed as: ON switch for theophylline

Which “apparent Kd” value [1] does the source give for “AGGUUACGUGUGAGGAUAUUAAGAUAUUAAAUUUAUAAGAAGGCACAUGAGGAUCACCCAUGUAUGACUUCCCA” here?
The value was 5.66 nM.

And the “apparent Kd” value [2]?
Its value is 6.77 nM.

For “UUACAGAAAGGAUAUACAUGAGGAUCACCCAUGUAGUAUGAGUUGGUGAGAGUUCGUGGUAGAAGGUUCCGCAA”, which “apparent Kd” value [1] is on record?
The value was 53 nM.

And the “apparent Kd” value [2]?
The value was 55.2 nM.

Which results are given for “CCCAAGCCAGCUGAUACCAGUGACGUGGUCAGAAUGUGCGACAUGAGGAUCACCCAUGUACACCCUUGGCAGCAGUAGAACGGUU”?
apparent Kd [3]: 14.4 nM; apparent Kd [4]: 51.7 nM

How did the “apparent Kd” value [5] turn out when “AGACUUAGACAAGGAUAUGGUGAGGCCACCUUACAUGAGGAUCACCCAUGUCUAGAGAUCCUGUGCCAGAAGGUGUAGUUGGAC” was run?
The value was 312 nM.

And the “apparent Kd” value [6]?
Its value is 75.7 nM.

Which “apparent Kd” value [1] does the source give for “ACUGGUUCGGUUGUCACACAUGAGGAUCACCCAUGUAAGGUAGAGGAUAUCGCUCCGUCCUUCGGCGAGAAGGCUAUUCGACGC” here?
Its value is 13 nM.

And the “apparent Kd” value [2]?
The value was 10.3 nM.

What does the source list for “ACUAAACAUGAGGAUCACCCAUGUAAUUGAAGCUAAGGAUAUCAGAAGAAUGGUGAUUCAUGAGAAGGAAGCGAUU”?
apparent Kd [5]: 86.9 nM; apparent Kd [6]: 58.6 nM

“GUGGGACAUGAGGAUCACCCAUGUGACGAUACCAGUCAAUUGAUGGACCCUUGGCAGCGUUGGUAUUGCGGGUAGGCGAGAUAAG” was tested. Which “apparent Kd” value [7] did it give?
Its value is 43.2 nM.

And the “apparent Kd” value [8]?
Its value is 45.4 nM.

Which results are given for “CAUGUCAAAGACAUGAGGAUCACCCAUGUAAUCCAAGACGCAAGAAGGGCGUGUUGAACUAACACGCAGGAUAUUGACCCUGUU”?
apparent Kd [1]: 57.5 nM; apparent Kd [2]: 73.4 nM

Which “apparent Kd” value [1] does the source give for “UAGCUGCUUCAGAAGGCCGUUGGGUGAAAACGCUCCGGGUGCCACAUGAGGAUCACCCAUGUUUCGGAGGAUAUGAAAGCAUCC” here?
Its value is 47.8 nM.

And the “apparent Kd” value [2]?
Its value is 201 nM.

“AAGGCUACGACCGAUACCAGUAGACGGCAUUCGUAGGAGAACAUGAGGAUCACCCAUGUCUACCCUUGGCAGCGGAAAAUACACU” was tested. Which “apparent Kd” value [3] did it give?
The value was 13.5 nM.

What about the “apparent Kd” value [4] of the same sequence?
Its value is 39.8 nM.

What does the source list for “UAACCACCGCAGGAUAUGCUAUGUUCAGUGUCUGCAGAAGGGCGUACAUGAGGAUCACCCAUGUAGUGACCUCA”?
apparent Kd [1]: 95.2 nM; apparent Kd [2]: 110 nM

“CACGAGAACACUCAGGAUAUGACAAACAAGACAUGAGGAUCACCCAUGUGAAAUUACGGGUGCAAACAGAAGGGAGAAACUUACAC” was tested. Which “apparent Kd” value [5] did it give?
The value was 48.6 nM.

And the “apparent Kd” value [6]?
Its value is 47.5 nM.

Which results are given for “UGAGUAAGCGAGGAUAUUGGGCGCGUACGUGGUCAAGAAGGCGCAACAUGAGGAUCACCCAUGUGCUUCUCUUG”?
apparent Kd [1]: 15.7 nM; apparent Kd [2]: 29.2 nM

For “GAAAGAUGAGGAUAUACAUGAGGAUCACCCAUGUGAUUAAAUUGAACACCGAAUUACUGUAGAAGGCAUAAACC”, which “apparent Kd” value [1] is on record?
Its value is 19.9 nM.

And the “apparent Kd” value [2]?
Its value is 16.8 nM.

What does the source list for “UUAGGUUAUAAAGUGACAUGAGGAUCACCCAUGUGCUCACAGAGAAGGUUAUACCUACAGGCUAUAAAGGAUAUCUCCUAAAUU”?
apparent Kd [1]: 12.3 nM; apparent Kd [2]: 8.73 nM

“CGUAUUGCUCGUUAGGAUAUCCAAUCUGAAACAUGAGGAUCACCCAUGUAGCCAGCAUCACAUGAGGAGAAGGAACAAGAUAAACG” was tested. Which “apparent Kd” value [5] did it give?
Its value is 16.6 nM.

What about the “apparent Kd” value [6] of the same sequence?
The value was 8.89 nM.

Which results are given for “GCUCACAUGAGGAUCACCCAUGUCACGAGGUGAUGAUGAACAAGAAGGAAACUCAUAUGAUCAGUUUAGGAUAUUGCCCAGCGA”?
apparent Kd [1]: 791 nM; apparent Kd [2]: 460 nM

Which “apparent Kd” value [7] does the source give for “ACCGGCACCUAGGAUACCAGAUCCACAACAAACAUGAGGAUCACCCAUGUAUAAAGUGGUAUCCCUUGGCAGCCUGUGACAAUCG” here?
Its value is 16.5 nM.

What about the “apparent Kd” value [8] of the same sequence?
The value was 14.8 nM.

Which “apparent Kd” value [5] does the source give for “CCAUGCGAUAUAGUGAUACAUGAGGAUCACCCAUGUAAAGUGAGAAGGCCAAAUUAAUACUAAGUGGAGGAUAUCAUCGUGAGC” here?
Its value is 53 nM.

And the “apparent Kd” value [6]?
The value was 20.7 nM.

“GGCUAACAUGAGGAUCACCCAUGUAUUGAUACCAGUAUUUGAAAAUACCCUUGGCAGCAAAUGAAGAGCGUAGCAGGGUCGAUUA” was tested. Which “apparent Kd” value [7] did it give?
The value was 11.3 nM.

What about the “apparent Kd” value [8] of the same sequence?
The value was 16.8 nM.

Which results are given for “CAAGCACCAACCGAUACCAGCUUAGUAGUAUGCUCAUUAAACAUGAGGAUCACCCAUGUGAGCCCUUGGCAGCGGAUUUCCCUGC”?
apparent Kd [3]: 13.3 nM; apparent Kd [4]: 20.7 nM
